Measured values from different studies.
Target: Dual specificity mitogen-activated protein kinase kinase 6 (MAP2K6, Homo sapiens, UniProt P52564)
Residues used in one study (P52564 1-334): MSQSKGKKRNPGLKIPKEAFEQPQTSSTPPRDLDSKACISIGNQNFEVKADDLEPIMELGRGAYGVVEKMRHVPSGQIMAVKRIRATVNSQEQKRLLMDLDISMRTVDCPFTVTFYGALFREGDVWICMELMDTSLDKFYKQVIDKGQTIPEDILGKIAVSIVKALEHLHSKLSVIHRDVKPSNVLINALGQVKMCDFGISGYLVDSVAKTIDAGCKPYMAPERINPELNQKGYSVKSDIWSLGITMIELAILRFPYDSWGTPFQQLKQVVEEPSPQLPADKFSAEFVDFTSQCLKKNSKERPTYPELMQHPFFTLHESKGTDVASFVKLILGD

The remaining binding of `C[C@H](NC(=O)c1cnc2n1[C@](C)(Cc1ccc(C#N)cc1)C(=O)N2c1cc(Cl)c(F)c(Cl)c1)C(=O)NC1(c2ccccn2)CC1` is reported as 80% (cell-free assay; competition with immobilised ligand; 1 µM).
For `c1cnn2ncc(-c3ccnc(N4CCC45COC5)n3)c2c1`, the remaining binding was 100% (binding; 1 µM).
`Cc1cnc(Nc2ccc(C(=O)N3CCC(N4CCCC4)CC3)cc2)nc1-c1cc2ccccc2s1` gave a remaining binding of 30% (binding; competition with immobilised ligand; 1 µM).
For `CS(=O)(=O)N1CCCC(NC(=O)[C@H](CCC2CCCCC2)NC(=O)c2ccc(CNC(=O)c3cnc4ccccn34)cc2)C1` (some centres unmarked), the remaining binding was 72% (cell-free assay; competition with immobilised ligand; 0.1 µM).
The remaining binding of `CN(CCCC(F)(F)F)c1nccc(-c2cnn3ncccc23)n1` is reported as 100% (binding; 1 µM).
For `CNC(=O)[C@@H]1CC[C@@H](n2c(-c3ccc4cnccc4c3)nc3ccc(C(=O)NCc4cccc(C(N)=O)c4)cc32)C1`, the remaining binding was 100% (binding; competition with immobilised ligand; 1 µM).
`C[C@H]1CCN(c2nccc(-c3cnn4ncccc34)n2)C1` has a remaining binding of 100% (binding; 1 µM).
`CNC(=O)[C@@]12C[C@@H]1[C@@H](n1cnc3c(NC)nc(C#Cc4ccc(Cl)s4)nc31)[C@H](O)[C@@H]2O` has a remaining binding of 17% (binding; competition with immobilised ligand; 10 µM).
`COc1ccnn2ncc(-c3ccnc(N(C)C)n3)c12` gave a remaining binding of 100% (binding; 1 µM).
With `O=C(c1ccc(Nc2ncc(Cl)c(-c3cc4ccccc4s3)n2)cc1)N1CCC(N2CCCC2)CC1` the remaining binding was 37% (binding; competition with immobilised ligand; 1 µM).
For `C[C@@H](c1ccc(-n2cnc3c(N)ncnc32)cc1)N1CCc2nn(C)c(Cc3ccccc3)c2C1=O`, the remaining binding was 90% (binding; competition with immobilised ligand; 0.1 µM).
For `Cc1c(C(=O)O)cc(-c2ccc(C3CCNCC3)cc2)c2ccc(-c3ccc(C(F)(F)F)cc3)cc12`, the remaining binding was 100% (binding; competition with immobilised ligand; 1 µM).
With `Nc1ncc2c(n1)-c1c([nH]c3ccc(C#CC4CC4)cc13)CCCC2` the remaining binding was 100% (binding; competition with immobilised ligand; 1 µM).
The remaining binding of `CNC(=O)Nc1ccc2c(c1)CC[C@@]21OC(=O)N(CC(=O)N(Cc2ccc(F)cc2)[C@@H](C)C(F)(F)F)C1=O` is reported as 100% (cell-free assay; competition with immobilised ligand; 1 µM).
`CN(C)c1nccc(-c2cnc3ncccn23)n1` gave a remaining binding of 99% (binding; 1 µM).
`O=C(Nc1c[nH]nc1C(=O)NC1CCNCC1)c1cc(F)cc(F)c1` has a remaining binding of 100% (binding; competition with immobilised ligand; 1 µM).
`CN([C@@H]1CCc2c(CC(=O)O)c3ccccc3n2C1)S(=O)(=O)c1ccc(F)cc1` gave a remaining binding of 100% (cell-free assay; competition with immobilised ligand; 1 µM).
The remaining binding of `CN(C)c1nccc(-c2cnn3ncccc23)n1` is reported as 58% (binding; 1 µM).
With `O=C(c1ccc(Nc2nccc(-c3cc4ccccc4s3)n2)cc1)N1CCC(N2CCCC2)CC1` the remaining binding was 33% (binding; competition with immobilised ligand; 1 µM).
`CS(=O)(=O)N1CCCC(NC(=O)[C@H](CCC2CCCCC2)NC(=O)c2ccc(CNc3ncnc4c3nnn4-c3ccccc3)cc2)C1` (some centres unmarked) has a remaining binding of 67% (cell-free assay; competition with immobilised ligand; 0.1 µM).
`c1cncc(-c2cccc(Nc3nccc(NC4CCCCC4)n3)c2)c1` gave a remaining binding of 79% (binding; competition with immobilised ligand; 10 µM).
`N[C@H]1CCN(c2nccc(-c3cnn4ncccc34)n2)C1` gave a remaining binding of 100% (binding; 1 µM).
With `Cn1nc(C(=O)NCc2ccc(C(=O)O)cc2)cc1-c1ccc2[nH]ccc2c1` the remaining binding was 100% (cell-free assay; competition with immobilised ligand; 0.1 µM).
